# Most compounds without a hit are left out; they make up all but 2% or so of the library.
# MEX-5 binding – MEX-5 zinc finger RNA-binding disruptors – biochemical, C. elegans, fluorescence polarization, MLPCN library, primary screen; AID 1832, 2009; activity score (negative = inhibition of binding), % at 10 µM; 300,000 compounds, 0.38% hits; MEX-5/FITC-TCR2 RNA binding; hits give low values;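 active means inhibition past about -25% in most replicates, and total fluorescence under double the plate's negative control median, limit read from the data; inconclusive means replicates evenly split on the limit, or fluorescence at least double controls; inactive means too little inhibition in most replicates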;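 further: 0% = DMSO and -100% = 5 µM competing unlabeled TCR2 RNA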
# Runt-CBFb FRET – inhibitors of RUNX1 Runt–CBFb binding, primary screen, biochemical, FRET, Cerulean-Runt, Venus-CBFb, uHTS | Cerulean-Runt/Venus-CBFb FRET ratio 530/480, 1 h | inhibition, % at 20 µM | 220,000 compounds, 0.46% hits | AID 1496, 2009;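 active means inhibition over about 50% at 20 µM in the single-dose screen, limit read from the data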;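 further: 0% = DMSO wells and 100% = excess unlabeled CBFb competitor control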
#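 Measured by: fluorescence energy transfer, 422 nm excitation, 530/480 nm emission; Assay system: Cerulean-Runt domain; Medium: Tris pH 7.5 buffer with BSA; Measure: loss of energy transfer signal; Controls: 5 µM unlabeled CBFb as full-inhibition high control; Incubation: protein complex preformed 1 h, compound exposure 1 h, room temperature, dark.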
# Runt-SMMHC FRET – inhibitors of RUNX1 Runt–CBFb-SMMHC binding, primary screen, biochemical, FRET, Cerulean-Runt, Venus-CBFb-SMMHC, uHTS; inhibition, % at 20 µM; Cerulean-Runt/Venus-CBFb-SMMHC FRET ratio 530/480, 1 h; Runt-related transcription factor 1 (Homo sapiens) + Core-binding factor subunit beta …; 220,000 compounds, 0.74% hits;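 active means mean inhibition across duplicate retests at 20 µM reaching about 50%, limit read from the data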;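 further: 0% = DMSO wells and 100% = wells with excess untagged CBFb-SMMHC; inhibitors lower the FRET ratio by blocking Runt binding to CBFb-SMMHC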
# PKD1 inh – inhibitors of human PKD1 kinase, biochemical, fluorescence polarization. PKD1 kinase fluorescence polarization assay. inhibition, % (concentration not given with the values). 200,000 compounds, 0.056% hits. Serine/threonine-protein kinase D1 (Homo sapiens), Q15139
# RanGTP-Imp inh – inhibitors of RanGTP-importin-beta interaction, primary screen, biochemical, FRET, CFP-Ran, YFP-importin-beta, homogeneous; Ran GTPase (GTP-bound) - importin-beta complex; cell-free CFP-Ran/YFP-importin-beta FRET ratio; inhibition, % (concentration not given with the values); 300,000 compounds, 1.1% hits; AID 2216, 2009;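 active means more than half of the replicate wells show a fall in the fluorescence ratio signal beyond about 16%, limit read from the data, passing the limit was not always enough; inconclusive means exactly half of the replicate wells pass the set limit; inactive means fewer than half of replicates pass the limit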;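 further: 0% = DMSO wells and 100% = Ran loaded with GDP instead of GTP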
# EBV gp42 block – Epstein-Barr virus gp42 inhibitors, primary screen, biochemical, uHTS, fluorescence polarization | Glycoprotein 42 (Epstein-Barr virus (strain AG876)), Q1HVG2 | Fluorescence polarization binding assay, mP read-out | inhibition, % (tested at 21.74 µM) | 220,000 compounds, 0.42% hits
# Target sequence (Q1HVG2 whole entry, looked up): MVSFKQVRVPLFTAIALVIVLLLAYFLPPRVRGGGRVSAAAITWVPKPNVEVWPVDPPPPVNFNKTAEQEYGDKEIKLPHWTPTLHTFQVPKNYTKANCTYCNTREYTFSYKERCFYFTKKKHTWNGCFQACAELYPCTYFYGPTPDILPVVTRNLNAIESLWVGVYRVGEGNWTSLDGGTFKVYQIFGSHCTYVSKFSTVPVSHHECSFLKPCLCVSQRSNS
# Runt-CBFb TRFRET – inhibitors of RUNX1 Runt–CBFb binding, biochemical, TR-FRET | shares compounds with Runt-CBFb FRET | TR-FRET RUNX1 Runt domain-CBFb binding | inhibition, % at 20 µM | 480 compounds, 20% hits | AID 1502, 2009; in the data active means inhibition above about 40%
# * hit, by the source's call; ? = inconclusive; / = no result given. Unless noted, no stated cut-off is given here; in the data, active means inhibition above about 50%; inactive means the rest.
SMILES,MEX-5 binding,Runt-CBFb FRET,Runt-SMMHC FRET,PKD1 inh,RanGTP-Imp inh,EBV gp42 block,Runt-CBFb TRFRET
COc1c(O)ccc(/C=C(\C#N)c2nc3ccccc3[nH]2)c1[N+](=O)[O-],-6,74*,100*,-6,20*,9,0
O=C(CCC1CCN(C(=O)c2cc(C(F)(F)F)ccc2Cl)CC1)NC1CC1,2,/,/,/,2,/,/
Cc1c(NS(=O)(=O)c2cc(Br)cc3c2N(C(=O)C2CC2)CC3)c(=O)n(-c2ccccc2)n1C,1,0,-2,-10,0,-2,/
CCN(CC)c1ccc(/C=N/NC(=O)c2ccco2)c(O)c1,?,75*,82*,/,63*,-34,20
O=C(CSc1ncnc2ccccc12)N1CCCC1,0,2,1,-11,2,-1,/
CCOC(=O)C1=C(Cc2ccc(C)cc2)C(=O)c2ccccc2C1=O,3,50*,51*,9,-11,-3,-51
O=C(NCCc1ccc(Cl)cc1)c1ccc2ccccc2n1,-2,/,/,/,-1,/,/
O=C(CSc1ccc2nnc(-c3cccnc3)n2n1)Nc1ccc(F)cc1,-1,/,/,/,0,/,/
Cc1c(NS(=O)(=O)c2ccc3c(c2)CCN3C(=O)C2CC2)c(=O)n(-c2ccccc2)n1C,1,57*,-8,21,2,-2,-10
Cc1c(Nc2c3ccccc3nc3ccccc23)c(=O)n(-c2ccccc2)n1C,3,114*,29,/,56*,-7,-4
Clc1ccc(-c2csc(NNC3=NCCCCC3)n2)cc1,0,5,18,-1,-3,-22,/
NS(=O)(=O)c1ccc(NC(=S)NC2CCCC2)cc1,0,55*,31,-21,2,-10,-16
CC(C)OCCCNC(=S)Nc1ccc(S(N)(=O)=O)cc1,-1,59*,35,-1,2,8,-29
Cc1cccc(NC(=S)Nc2cccc(C(F)(F)F)c2)n1,0,7,11,0,1,-9,/
Cc1cccn2c(=O)c3cc(C#N)c(=N)n(Cc4ccncc4)c3nc12,-1,70*,130*,-4,74*,5,-4
Cc1nn(-c2ccccc2)c(Cl)c1/C=N/Nc1nncc(=O)[nH]1,4,0,0,/,2,3,/
Cc1cc(O)ccc1N/C=C(\C#N)c1nc2ccccc2o1,-3,53*,60,-11,-3,-27,3
Cn1c(=O)c2c(nc(Oc3ccccc3Br)n2C)n(C)c1=O,-2,/,/,/,-1,/,/
O=c1[nH]c(CN2CCN(c3ccccc3)CC2)nc2scc(-c3ccccc3)c12,1,-2,-4,-3,-11,-30,/
Cc1cccc(N2CCc3c2nc2ccc(Br)cc2c3N)c1,-12,57*,78,-2,6,7,-14
Cc1ccc(SCC(=O)Nc2ccc(N3CCN(C)CC3)c(F)c2)c(C)c1,0,-2,-107,12,-3,-9,/
CCNC(=O)CCSc1nc(C)cc(C)n1,0,50*,36,1,4,-2,16
COc1ccc(C2C(C#N)=C(N)N(Nc3ccccc3)C3=C2C(=O)CC(C)(C)C3)cc1C (stereo not drawn),4,62*,102*,-10,3,-7,-3
CCOC(=O)c1cc2c(=O)n3ccccc3nc2n(Cc2ccco2)c1=NC(=O)c1ccc(OC)cc1OC,0,70*,86*,1,29*,-12,52*
COc1ccc2ccccc2c1C(O)c1nccn1C (stereo not drawn),-4,55*,115*,18,0,60*,-2
SMILES,MEX-5 binding,Runt-CBFb FRET,Runt-SMMHC FRET,PKD1 inh,RanGTP-Imp inh,EBV gp42 block,Runt-CBFb TRFRET
COc1cccc2[nH]c3c(Cl)ncnc3c12,/,52*,2,0,3,-6,28
C=CCNC(=O)/C(C#N)=C/c1c(N(Cc2ccccc2)Cc2ccccc2)nc2ccccn2c1=O,4,51*,71*,4,4,-38,-8
CCCCn1c(-c2ccncc2)nc2c1c(=O)[nH]c(=O)n2CC(C)C,2,75*,2,-2,3,0,-10
O=C(COC(=O)Cc1cccc(C(F)(F)F)c1)Nc1ccc2[nH]c(=O)[nH]c2c1,-1,/,/,/,-4,/,/
COc1ccnc(-n2cccc2/C=N/O)c1C#N,0,2,2,0,-2,-2,/
CC1=NN(C(N)=S)C(=O)C1N=Nc1ccccc1O (stereo not drawn),5,/,/,/,3,/,/
CN1C=CC2=C(C#N)C(N)C(C#N)(C#N)C(c3ccccc3)C2C1 (stereo not drawn),?,71*,62*,3,40*,63*,32
O=P(c1ccccc1)(c1ccccc1)c1ccc(O)cc1,2,/,/,/,2,/,/
CCCCCn1c(=N)c(S(=O)(=O)c2ccc(Br)cc2)cc2c(=O)n3cccc(C)c3nc21,0,/,/,/,?,/,/
CC(C)[C@H](NC(=O)[C@@H]1Cc2ccccc2CN1C(=O)OC(C)(C)C)C(=O)NCC1CCCO1 (stereo partly drawn),0,/,/,/,2,/,/
CCOC(=O)c1cc2c(=O)n3ccccc3nc2n(CC2CCCO2)c1=NC(=O)/C=C/c1ccccc1 (stereo not drawn),-10,81*,86*,-4,-4,1,33

# Source: PubChem (several laboratories)
